Data reported in ChEMBL document CHEMBL1157373, “Dual targeting of DNA gyrase and topoisomerase IV: target interactions of heteroaryl isothiazolones in Staphylococcus aureus” (Antimicrob Agents Chemother, 2007).
≈ marks a conversion by molar mass, not a printed value.

How the values were obtained:
Staphylococcus aureus [1] = assay: Antibacterial activity against Staphylococcus aureus ATCC 29213 after 24 hrs by broth microdilution method; format: functional; conditions: ATCC 29213, 24 h
Method in brief: (§1)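 Broth microdilution per CLSI guidelines. MIC taken as the lowest concentration preventing visible growth at 24 h. Each MIC determined at least twice.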

Staphylococcus aureus [2] = assay: Antibacterial activity against Staphylococcus aureus ACH-0204 isolate with gyrA Ser84Leu mutant after 24 hrs by broth microdilution method; format: functional; method in brief: as §1
Staphylococcus aureus [3] = assay: Antibacterial activity against Staphylococcus aureus ACH-0221 isolate with gyrA Ser84Leu mutant after 24 hrs by broth microdilution method; format: functional; method in brief: as §1
Staphylococcus aureus [4] = assay: Antibacterial activity against Staphylococcus aureus ACH-0218 isolate with grlA Glu84Lys mutant after 24 hrs by broth microdilution method; format: functional; method in brief: as §1
Staphylococcus aureus [5] = assay: Antibacterial activity against Staphylococcus aureus ACH-0203 isolate with gyrA Ser84Leu and grlA Ser80Phe, Ala116Val mutant after 24 hrs by broth microdilution method; format: functional; method in brief: as §1
[6] = Inhibition of Staphylococcus aureus […] topoisomerase 4 grlA S80F mutant decatenation activity assessed as unlinking of DNA microcircles from kinetoplast DNA
Method in brief: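 Recombinant S. aureus GrlA (Ser80Phe) and GrlB were mixed 1:1 molar on ice for 10 min. kDNA (0.1 μg) with 2 U enzyme, 30 min at 37°C, in 1 mM ATP, 5 mM MgCl2, 250 mM K-glutamate, 50 mM Tris pH 7.5. Reactions stopped with EDTA, run on 1% agarose-TBE and ethidium-stained, minicircles quantitated. IC50 by nonlinear regression.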

Staphylococcus aureus [7] = assay: Antibacterial activity against Staphylococcus aureus BSA678 isolate with gyrA Ser84Leu, Ser85Pro and grlA Ser80Phe, Glu84Lys mutant after 24 hrs by broth microdilution method
Staphylococcus aureus [8] = assay: Antibacterial activity against Staphylococcus aureus ACH-0206 isolate with gyrA Ser84Leu mutant after 24 hrs by broth microdilution method; format: functional; method in brief: as §1
Staphylococcus aureus [9] = assay: Antibacterial activity against Staphylococcus aureus ACH-0216 isolate with grlA Ser80Phe mutant after 24 hrs by broth microdilution method; format: functional; method in brief: as §1
[10] = Inhibition of Staphylococcus aureus wild-type topoisomerase 4 decatenation activity assessed as unlinking of DNA microcircles from kinetoplast DNA
Method in brief: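 S. aureus topo IV reconstituted from His-purified recombinant GrlA and GrlB (E. coli BL21(DE3)pLysS expression), mixed 1:1 molar on ice 10 min. 0.1 μg catenated kDNA with 2 U enzyme, 30 min at 37°C in 1 mM ATP, 5 mM DTT, 5 mM MgCl2, 50 μg/ml BSA, 50 mM Tris-HCl pH 7.5, 250 mM potassium glutamate. Products on 1% agarose gel, ethidium-stained, quantitated; IC50 by nonlinear regression.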

Staphylococcus aureus [11] = assay: Antibacterial activity against Staphylococcus aureus ACH-0201 isolate with gyrA Ser84Leu, Glu88Val and grlA Ser80Phe, Ala116Val mutant after 24 hrs by broth microdilution method; format: functional
Staphylococcus aureus [12] = assay: Antibacterial activity against Staphylococcus aureus BSA643 isolate with gyrA Ser84Leu and grlA Ser80Tyr, Glu84Gly mutant after 24 hrs by broth microdilution method; format: functional
Staphylococcus aureus [13] = assay: Antibacterial activity against Staphylococcus aureus ATCC 33591 isolate after 24 hrs by broth microdilution method; format: functional; conditions: ATCC 33591, 24 h; method in brief: as §1
Staphylococcus aureus [14] = assay: Antibacterial activity against Staphylococcus aureus ACH-0231 isolate with gyrA Ser84Leu, Glu88Lys and grlA Ser80Tyr, Glu84Gly mutant after 24 hrs by broth microdilution method; format: functional
Staphylococcus aureus [15] = assay: Antibacterial activity against Staphylococcus aureus ACH-0141 isolate with gyrA Ser84Leu, Glu88Val and grlA Ser80Phe, Ala116Val mutant after 24 hrs by broth microdilution method; format: functional
Staphylococcus aureus [16] = assay: Antibacterial activity against Staphylococcus aureus ACH-0210 isolate with gyrA Ser84Leu and grlA Ser80Phe mutant after 24 hrs by broth microdilution method; format: functional
Staphylococcus aureus [17] = assay: Antibacterial activity against Staphylococcus aureus ACH-0192 isolate with gyrA Ser84Leu and grlA Ser80Phe, Ala116Val mutant after 24 hrs by broth microdilution method; format: functional
Staphylococcus aureus [18] = assay: Antibacterial activity against Staphylococcus aureus ACH-0186 isolate with gyrA Ser84Leu and grlA Ser80Phe, Ala116Val mutant after 24 hrs by broth microdilution method; format: functional
Staphylococcus aureus [19] = assay: Antibacterial activity against Staphylococcus aureus ACH-0126 isolate with gyrA Ser84Leu and grlA Ser80Phe mutant after 24 hrs by broth microdilution method; format: functional
Staphylococcus aureus [20] = assay: Antibacterial activity against Staphylococcus aureus ATCC 700699 isolate with gyrA Ser84Leu, Glu409Lys and grlA Ser80Phe mutant after 24 hrs by broth microdilution method; format: functional; conditions: ATCC 700699, 24 h
Staphylococcus aureus [21] = assay: Antibacterial activity against Staphylococcus aureus ACH-0129 isolate with gyrA Ser84Leu, Glu88Val and grlA Ser80Phe, Ala116Val mutant after 24 hrs by broth microdilution method; format: functional
Staphylococcus aureus [22] = assay: Antibacterial activity against Staphylococcus aureus NY2746 isolate with gyrA Ser84Leu and grlA Ser80Phe mutant after 24 hrs by broth microdilution method; format: functional
DNA gyrase subunit A = DNA gyrase subunit A (Staphylococcus aureus, UniProt P20831, S84L); assay: Inhibition of Staphylococcus aureus DNA gyrase gyrA S84L mutant supercoiling activity assessed as effect on conversion of relaxed pBR322 DNA to supercoiled form

SMILES: O=C(O)c1cn(C2CC2)c2cc(N3CCNCC3)c(F)cc2c1=O [CIPROFLOXACIN]
- MIC (Staphylococcus aureus [1]): 0.25 µg/mL (≈ 0.754 µM)
- MIC (Staphylococcus aureus [2]): 0.5 µg/mL (≈ 1.51 µM)
- MIC (Staphylococcus aureus [3]): 1 µg/mL (≈ 3.02 µM)
- MIC (Staphylococcus aureus [4]): 2 µg/mL (≈ 6.04 µM)
- MIC (Staphylococcus aureus [5]): 128 µg/mL (≈ 386 µM)
- IC50 [6]: > 40 µM
- MIC (Staphylococcus aureus [7]): 128 µg/mL (≈ 386 µM)
- MIC (Staphylococcus aureus [8]): 0.5 µg/mL (≈ 1.51 µM)
- MIC (Staphylococcus aureus [9]): 2 µg/mL (≈ 6.04 µM)
- IC50 [10]: 3 µM

SMILES: CO/N=C1\CN(c2nc3c(cc2F)c(=O)c(C(=O)O)cn3C2CC2)CC1CN (centres undefined) [GEMIFLOXACIN]
- MIC (Staphylococcus aureus [11]): 8 µg/mL (≈ 20.5 µM)
- MIC (Staphylococcus aureus [1]): 0.03 µg/mL (≈ 0.077 µM)
- MIC (Staphylococcus aureus [12]): 32 µg/mL (≈ 82.2 µM)
- MIC (Staphylococcus aureus [2]): 0.125 µg/mL (≈ 0.321 µM)
- MIC (Staphylococcus aureus [13]): 0.06 µg/mL (≈ 0.154 µM)
- MIC (Staphylococcus aureus [3]): 0.5 µg/mL (≈ 1.28 µM)
- MIC (Staphylococcus aureus [14]): > 64 µg/mL
- MIC (Staphylococcus aureus [15]): 4 µg/mL (≈ 10.3 µM)
- MIC (Staphylococcus aureus [4]): 0.125 µg/mL (≈ 0.321 µM)
- MIC (Staphylococcus aureus [16]): 4 µg/mL (≈ 10.3 µM)
- MIC (Staphylococcus aureus [5]): 32 µg/mL (≈ 82.2 µM)
- IC50 [6]: 9.8 µM
- MIC (Staphylococcus aureus [7]): 64 µg/mL (≈ 164 µM)
- MIC (Staphylococcus aureus [17]): 8 µg/mL (≈ 20.5 µM)
- MIC (Staphylococcus aureus [18]): 4 µg/mL (≈ 10.3 µM)
- MIC (Staphylococcus aureus [19]): 4 µg/mL (≈ 10.3 µM)
- MIC (Staphylococcus aureus [8]): 0.125 µg/mL (≈ 0.321 µM)
- MIC (Staphylococcus aureus [20]): 4 µg/mL (≈ 10.3 µM)
- MIC (Staphylococcus aureus [9]): 0.125 µg/mL (≈ 0.321 µM)
- MIC (Staphylococcus aureus [21]): 8 µg/mL (≈ 20.5 µM)
- MIC (Staphylococcus aureus [22]): 32 µg/mL (≈ 82.2 µM)
- IC50 (DNA gyrase subunit A): > 300 µM
- IC50 [10]: 0.4 µM

SMILES: CC[n+]1c(-c2ccccc2)c2cc(N)ccc2c2ccc(N)cc21.[Br-] [HOMIDIUM BROMIDE]
- MIC (Staphylococcus aureus [11]): 2 µg/mL
- MIC (Staphylococcus aureus [1]): 4 µg/mL
- MIC (Staphylococcus aureus [12]): 16 µg/mL
- MIC (Staphylococcus aureus [2]): 4 µg/mL
- MIC (Staphylococcus aureus [13]): 16 µg/mL
- MIC (Staphylococcus aureus [3]): 16 µg/mL
- MIC (Staphylococcus aureus [14]): 16 µg/mL
- MIC (Staphylococcus aureus [15]): 4 µg/mL
- MIC (Staphylococcus aureus [4]): 16 µg/mL
- MIC (Staphylococcus aureus [16]): 2 µg/mL
- MIC (Staphylococcus aureus [5]): 32 µg/mL
- MIC (Staphylococcus aureus [7]): 4 µg/mL
- MIC (Staphylococcus aureus [17]): 2 µg/mL
- MIC (Staphylococcus aureus [18]): 1 µg/mL
- MIC (Staphylococcus aureus [19]): 4 µg/mL
- MIC (Staphylococcus aureus [8]): 4 µg/mL
- MIC (Staphylococcus aureus [20]): > 64 µg/mL
- MIC (Staphylococcus aureus [9]): 4 µg/mL
- MIC (Staphylococcus aureus [21]): 4 µg/mL
- MIC (Staphylococcus aureus [22]): 16 µg/mL

SMILES: COc1c(N2C[C@@H]3CCCN[C@@H]3C2)c(F)cc2c(=O)c(C(=O)O)cn(C3CC3)c12 [MOXIFLOXACIN]
- MIC (Staphylococcus aureus [11]): 16 µg/mL (≈ 39.9 µM)
- MIC (Staphylococcus aureus [1]): 0.06 µg/mL (≈ 0.149 µM)
- MIC (Staphylococcus aureus [12]): 16 µg/mL (≈ 39.9 µM)
- MIC (Staphylococcus aureus [2]): 0.125 µg/mL (≈ 0.311 µM)
- MIC (Staphylococcus aureus [3]): 0.5 µg/mL (≈ 1.25 µM)
- MIC (Staphylococcus aureus [14]): 32 µg/mL (≈ 79.7 µM)
- MIC (Staphylococcus aureus [15]): 16 µg/mL (≈ 39.9 µM)
- MIC (Staphylococcus aureus [4]): 0.25 µg/mL (≈ 0.623 µM)
- MIC (Staphylococcus aureus [16]): 4 µg/mL (≈ 9.96 µM)
- MIC (Staphylococcus aureus [5]): 32 µg/mL (≈ 79.7 µM)
- IC50 [6]: 11.9 µM
- MIC (Staphylococcus aureus [7]): > 64 µg/mL
- MIC (Staphylococcus aureus [17]): 16 µg/mL (≈ 39.9 µM)
- MIC (Staphylococcus aureus [18]): 16 µg/mL (≈ 39.9 µM)
- MIC (Staphylococcus aureus [19]): 4 µg/mL (≈ 9.96 µM)
- MIC (Staphylococcus aureus [8]): 0.125 µg/mL (≈ 0.311 µM)
- MIC (Staphylococcus aureus [20]): 4 µg/mL (≈ 9.96 µM)
- MIC (Staphylococcus aureus [9]): 0.25 µg/mL (≈ 0.623 µM)
- MIC (Staphylococcus aureus [21]): 8 µg/mL (≈ 19.9 µM)
- MIC (Staphylococcus aureus [22]): 8 µg/mL (≈ 19.9 µM)
- IC50 [10]: 1 µM
